Experimental data taken from ChEMBL document CHEMBL5247578, “Effective synthesis of benzimidazoles-imidazo[1,2-a]pyrazine conjugates: A comparative study of mono-and bis-benzimidazoles for antitumor activity” (Eur J Med Chem, 2019).

Columns and labels:
Format in all cases: functional
[1] = test system: HCC 2998; assay: Antiproliferative activity against human HCC 2998 cells assessed as cell growth at 0.0000001 M incubated for 48 hrs by SRB assay relative to control; conditions: dose 100 nM, read-out: Activity
In short: (§1)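 NCI-60 five-dose screen (10^-4 to 10^-8 M). Cells grown in RPMI 1640 with 5% FBS and 2 mM L-glutamine, plated at 5,000-40,000 cells/well and preincubated 24 h. Drug given from DMSO stock, then 48 h at 37 °C, 5% CO2. For adherent lines, cells fixed with cold TCA, SRB-stained and read at 515 nm. Percent growth taken against time-zero and untreated control.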

[2] = test system: EKVX; assay: Antiproliferative activity against human EKVX cells assessed as cell growth at 0.0001 M incubated for 48 hrs by SRB assay relative to control; conditions: read-out: Activity; in short: as §1
[3] = test system: SK-OV-3; assay: Antiproliferative activity against human SK-OV-3 cells assessed as cell growth at 0.0001 M incubated for 48 hrs by SRB assay relative to control; conditions: read-out: Activity
[4] = test system: RPMI-8226; assay: Growth inhibition against human RPMI-8226 cells assessed as total growth inhibitory concentration incubated for 48 hrs by sulforhodamine B assay
[5] = test system: 786-0; assay: Antiproliferative activity against human 786-0 cells assessed as cell growth inhibition by measuring lethal concentration incubated for 48 hrs by sulforhodamine B assay; conditions: read-out: LC50 (the source's name)
[6] = test system: MDA-MB-468; assay: Antiproliferative activity against human MDA-MB-468 cells assessed as cell growth at 0.00001 M incubated for 48 hrs by SRB assay relative to control; conditions: read-out: Activity
[7] = test system: TK-10; assay: Growth inhibition against human TK-10 cells incubated for 48 hrs by sulforhodamine B assay
[8] = test system: U-251; assay: Growth inhibition against human U-251 cells incubated for 48 hrs by sulforhodamine B assay
[9] = test system: HCT-116; assay: Antiproliferative activity against human HCT-116 cells assessed as cell growth at 0.0000001 M incubated for 48 hrs by SRB assay relative to control; conditions: dose 100 nM, read-out: Activity; in short: as §1
[10] = test system: CCRF-CEM; assay: Growth inhibition against human CCRF-CEM cells incubated for 48 hrs by sulforhodamine B assay
[11] = test system: HOP-62; assay: Antiproliferative activity against human HOP-62 cells assessed as cell growth at 0.0000001 M incubated for 48 hrs by SRB assay relative to control; conditions: dose 100 nM, read-out: Activity; in short: as §1
[12] = test system: UACC-62; assay: Antiproliferative activity against human UACC-62 cells assessed as cell growth at 0.000001 M incubated for 48 hrs by SRB assay relative to control; conditions: read-out: Activity
[13] = test system: MOLT-4; assay: Antiproliferative activity against human MOLT-4 cells assessed as cell growth at 0.000001 M incubated for 48 hrs by SRB assay relative to control; conditions: read-out: Activity
[14] = test system: SK-MEL-5; assay: Antiproliferative activity against human SK-MEL-5 cells assessed as cell growth at 0.0000001 M incubated for 48 hrs by SRB assay relative to control; conditions: dose 100 nM, read-out: Activity
[15] = test system: A498; assay: Growth inhibition against human A498 cells assessed as total growth inhibitory concentration incubated for 48 hrs by sulforhodamine B assay
[16] = test system: SK-MEL-2; assay: Growth inhibition against human SK-MEL-2 cells assessed as total growth inhibitory concentration incubated for 48 hrs by sulforhodamine B assay
[17] = test system: IGROV-1; assay: Antiproliferative activity against human IGROV-1 cells assessed as cell growth at 0.0001 M incubated for 48 hrs by SRB assay relative to control; conditions: read-out: Activity
[18] = test system: UACC-257; assay: Antiproliferative activity against human UACC-257 cells assessed as cell growth at 0.000001 M incubated for 48 hrs by SRB assay relative to control; conditions: read-out: Activity
[19] = test system: MDA-MB-231; assay: Antiproliferative activity against human MDA-MB-231 cells assessed as cell growth at 0.000001 M incubated for 48 hrs by SRB assay relative to control; conditions: read-out: Activity
[20] = test system: CCRF-CEM; assay: Antiproliferative activity against human CCRF-CEM cells assessed as cell growth at 0.00000001 M incubated for 48 hrs by SRB assay relative to control; conditions: dose 10 nM, read-out: Activity
In short: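 NCI-60 five-dose screen over 10^-4–10^-8 M (10-fold dilutions). Cells grown in RPMI 1640 with 5% FBS and 2 mM L-glutamine, seeded at 5,000–40,000 cells/well and preincubated 24 h. Drug from DMSO stock, 48 h at 37 °C, 5% CO2. Adherent cells TCA-fixed and stained with 0.4% SRB; A515 read. Percent growth = (Ti−Tz)/(C−Tz)×100, or (Ti−Tz)/Tz×100 when Ti<Tz.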

[21] = test system: SF-268; assay: Antiproliferative activity against human SF-268 cells assessed as cell growth at 0.0000001 M incubated for 48 hrs by SRB assay relative to control; conditions: dose 100 nM, read-out: Activity
[22] = test system: SK-MEL-28; assay: Antiproliferative activity against human SK-MEL-28 cells assessed as cell growth at 0.00001 M incubated for 48 hrs by SRB assay relative to control; conditions: read-out: Activity
[23] = test system: Hs-578T; assay: Antiproliferative activity against human Hs-578T cells assessed as cell growth at 0.0000001 M incubated for 48 hrs by SRB assay relative to control; conditions: dose 100 nM, read-out: Activity
In short: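 NCI-60 five-dose mode, 10^-4 to 10^-8 M in 10-fold steps. RPMI 1640, 5% FBS, 2 mM L-glutamine; 24 h preincubation, then 48 h drug exposure at 37 °C. Stocks in DMSO at 400× the top concentration, diluted in medium with gentamicin. TCA fixation, SRB staining, absorbance at 515 nm. Percent growth from time-zero (Tz), control (C) and test (Ti) readings.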

[24] = test system: UACC-62; assay: Antiproliferative activity against human UACC-62 cells assessed as cell growth at 0.0000001 M incubated for 48 hrs by SRB assay relative to control; conditions: dose 100 nM, read-out: Activity
[25] = test system: SF-539; assay: Growth inhibition against human SF-539 cells incubated for 48 hrs by sulforhodamine B assay
[26] = test system: NCI-H460; assay: Antiproliferative activity against human NCI-H460 cells assessed as cell growth at 0.00001 M incubated for 48 hrs by SRB assay relative to control; conditions: read-out: Activity
[27] = test system: DU-145; assay: Antiproliferative activity against human DU-145 cells assessed as cell growth at 0.00001 M incubated for 48 hrs by SRB assay relative to control; conditions: read-out: Activity; in short: as §1
[28] = test system: MDA-MB-231; assay: Antiproliferative activity against human MDA-MB-231 cells assessed as cell growth at 0.0001 M incubated for 48 hrs by SRB assay relative to control; conditions: read-out: Activity
[29] = test system: SF-295; assay: Antiproliferative activity against human SF-295 cells assessed as cell growth at 0.00001 M incubated for 48 hrs by SRB assay relative to control; conditions: read-out: Activity
[30] = test system: NCI/ADR-RES; assay: Antiproliferative activity against human NCI/ADR-RES cells assessed as cell growth at 0.00000001 M incubated for 48 hrs by SRB assay relative to control; conditions: dose 10 nM, read-out: Activity
[31] = test system: MDA-MB-435; assay: Growth inhibition against human MDA-MB-435 cells incubated for 48 hrs by sulforhodamine B assay
[32] = test system: OVCAR-4; assay: Antiproliferative activity against human OVCAR-4 cells assessed as cell growth at 0.0001 M incubated for 48 hrs by SRB assay relative to control; conditions: read-out: Activity

Row | SMILES | growth at 0.1 µM [1] | growth at 100 µM [2] | growth at 100 µM [3] | TGI [4] | CC50 [5] | growth at 10 µM [6] | GI50 [7] | GI50 [8] | growth at 0.1 µM [9] | GI50 [10] | growth at 0.1 µM [11] | growth at 1 µM [12] | growth at 1 µM [13] | growth at 0.1 µM [14] | TGI [15] | TGI [16] | growth at 100 µM [17] | growth at 1 µM [18] | growth at 1 µM [19] | growth at 0.01 µM [20] | further results
1 | COc1ccc(-c2cn3ccnc3c(-c3ccc4ncn(C5CCCCC5)c4c3)n2)cc1 | 94% | 26% | -2% | > 100 µM | > 100 µM | 21% | 2.99 µM | 2220 nM | 91% | 1640 nM | 93% | 27% | 78% | 100% | > 100 µM | > 100 µM | 24% | 69% | 81% | 106% | growth at 0.1 µM [21]: 92%; growth at 10 µM [22]: 33%; growth at 0.1 µM [23]: 102%; growth at 0.1 µM [24]: 90%; GI50 [25]: 569 nM; growth at 10 µM [26]: 4%; growth at 10 µM [27]: 14%; growth at 100 µM [28]: 19%; growth at 10 µM [29]: -29%; growth at 0.01 µM [30]: 100%; GI50 [31]: 312 nM; growth at 100 µM [32]: 57%
2 | c1ccc(Cn2cnc3ccc(-c4nc(-c5ccc6c(c5)ncn6C5CCCCC5)cn5ccnc45)cc32)cc1 | 98% | 14% | 6% | 4.5 µM | > 100 µM | -49% | 3.52 µM | 1990 nM | 93% | 2180 nM | 86% | 87% | 64% | 106% | 3.57 µM | 4.85 µM | 18% | 112% | 83% | 100% | growth at 0.1 µM [21]: 94%; growth at 10 µM [22]: -9%; growth at 0.1 µM [23]: 104%; growth at 0.1 µM [24]: 90%; GI50 [25]: 1060 nM; growth at 10 µM [26]: -32%; growth at 10 µM [27]: 4%; growth at 100 µM [28]: -31%; growth at 10 µM [29]: -82%; growth at 0.01 µM [30]: 100%; GI50 [31]: 2200 nM; growth at 100 µM [32]: 14%
